The full list was thinned out, with hits kept by preference.
BasE inh = BasE siderophore enzyme inhibitors, primary screen, biochemical, Acinetobacter baumannii ATCC 17978, fluorescence polarization | purified BasE, fluorescence polarization binding displacement | inhibition, % (concentration not given with the values) | 84,000 compounds, 0.1% hits | AID 485350, 2010; in the data active = inhibition above about 25%, passing the limit was not always enough;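 also: 0% = negative plate control signal and 100% = positive plate control signal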
KSHV LANA nucl = inhibitors of KSHV LANA-nucleosome binding, primary screen, biochemical, fluorescence polarization, FITC-LANA1-23, chicken nucleosomes | AID 720717, 2013 | 51,000 compounds, 0.3% hits | FITC-LANA1-23 / chicken nucleosome fluorescence polarization; hits give low values | z-score (no concentration beside the values);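 active = both repeat wells score below -2 in polarization z-score versus plate sample wells, excluding overly bright wells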
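System – purified chicken nucleosomes with FITC-labelled LANA N-terminal peptide (1-23) · Amount – 240 nM purified chicken nucleosomes (480 nM peptide binding sites), final · Also added – 50 nM FITC-LANA1-23 probe · Medium – TEN-BT buffer, pH 7.5 · Incubation – compound with peptide–nucleosome mix 10–45 min at room temperature · Detection – fluorescence polarization, ex 480 nm, em 535 nm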
An asterisk follows results filed as active; · = not tested or not shown; ! = not confirmed by another sample.

SMILES	BasE inh	KSHV LANA nucl
CCC(=O)Nn1cnc2c(cnn2-c2ccccc2)c1=O	0	-2.2*
CCCCn1c(=O)[nH]c2nc3cc(N=Cc4c(O)n(C)c(=O)n(C)c4=O)ccc3nc2c1=O	3	-0.49
CCc1nc2ccc(C(=O)NCCc3ccco3)cc2nc1CC	2	-2.2*
N#CC1=C2SCN(Cc3ccccc3)CN2C(=O)CC1c1cccs1 (configuration not stated)	-1	-0.44
CCOc1cc(/C=C/c2ccccc2OC)cc(=O)c2c(C)oc(C)c12	16	·
Cc1ccc(C)c(SCC(=O)Nc2ccc(-n3cnnn3)cc2)c1	4	·
CC(CO)(CO)N=Cc1c(O)[nH]c(=O)[nH]c1=O	2	0.42
CCc1c(CSC(=N)N)csc1C	-4	-0.085
CCn1c(O)c(C=Nc2ccccc2)oc1=S	2	·
O=C(CN1C(=O)c2ccccc2C1=O)NCC1COC2(CCCCC2)O1 (configuration not stated)	1	-0.47
COC(=O)c1sc2nc(-c3ccco3)cc(C(F)(F)F)c2c1N	3	-1.1
CCOC(=O)/C=C1\SCC(=O)N1CCN(C)Cc1ccc(SC)cc1	0	·
N#Cc1ccsc1/N=C/c1ccccc1	·	-0.42
Nc1ccc2nsnc2c1	26	-3.1*
COc1cccc2c1C(=O)c1c(O)c3c(c(O)c1C2=O)C[C@@](O)(C(C)=O)C[C@@H]3OC1CC(N)C(O)C(C)O1 (some centres not stated)	15	-6*
COc1ccc(-c2csc(/C(C#N)=C(\O)CSc3nnc(-c4ccccc4F)n3C3CC3)n2)cc1OC	-2	·
CCOC(=O)c1cc2c(=O)n3ccccc3nc2n(CC2CCCO2)c1=NC(C)=O (configuration not stated)	-4	0.76
CC1CN(C2=NC(=O)/C(=C\c3ccccc3)S2)CC(C)O1 (configuration not stated)	5	-0.55
CC(=O)N1CCN(Cc2csc(-c3ccc(F)cc3)n2)CC1	2	·
COc1ncnc(Cl)c1N	-1	0.22
O=C1/C(=C/c2ccccc2)Oc2c1ccc(O)c2CN1CCCC1	1	2.2
Cc1cc(O)c(Cc2c(O)cc(C)n(C)c2=O)c(=O)n1C	1	-2.4*
CC(=O)N1CCN(S(=O)(=O)c2cccc(C(=O)NCCc3ccccn3)c2)CC1	2	·
Cc1ccccc1NC(=O)Cc1nnc(SCC(=O)c2ccccc2)n1C	2	0.15
COc1ccc(NC(=S)NC(C)(C)C)cc1	2	-0.31
SMILES	BasE inh	KSHV LANA nucl
O=C(CCS(=O)(=O)Cc1ccccc1)N1CCc2ccccc21	2	-1
O=c1cc(-c2ccc(O)c(O)c2)oc2cc(O)cc(O)c12	2	-0.2
Cc1cccc(OCC(=O)NC2CCCC2)c1	29*	0.052
CCOC(=O)C1=C(N)Oc2cc(C)oc(=O)c2C1c1ccccc1F (configuration not stated)	28*	-0.57
O=C(/C=C/c1ccccc1)Nc1cccnc1	36*	·
Cc1cc(C)n(-c2nc3ccccc3nc2NCC(C)O)n1 (configuration not stated)	1	-0.23
O=C(c1ccc2c(c1)OCO2)N1CCN(C2c3ccccc3-c3ccccc32)CC1	3	-2.3*
O=C(O)CCc1ccc(-c2ccc(F)cc2)n1CC1CCCO1 (configuration not stated)	-2	2.7
CCC(c1nnc(SCc2ccc(C(=O)OC)o2)n1Cc1ccccc1)N(C)C (configuration not stated)	-1	·
O=C(O)c1cccn2nnnc12	0	-2.3*
CCSC1=NC2(CCCCC2)Nc2ccccc21	0	·
CCc1nn(C)c2c(=O)c(=O)c2n(C)[nH]1	13	·
CCS(=O)(=O)Nc1cc(C(C)(C)C)ccc1OC	1	-0.09
CCOC(=O)c1ccc2nsnc2c1	0	0.36
CC(=O)Nc1ccc2oc(C)nc2c1	37*	1.1
Cc1c(/C=C2/N=C(c3ccccc3)OC2=O)cc(C#N)n1C	-3	·
Brc1ccc(OCCn2cnc3ccccc32)cc1	39*	0.37
c1cnc2c(c1)NC1(CCCCC1)N2	29	-3.6*
CC(=O)[C@]1(O)Cc2c(O)c3c(c(O)c2[C@@H](O[C@H]2C[C@H](N)[C@H](O)[C@H](C)O2)C1)C(=O)c1ccccc1C3=O	·	-10*!
Cc1noc(C)c1CSc1ccccc1C(=O)NC(C)c1ccc2c(c1)OCCO2 (configuration not stated)	1	·
Cc1ccnc(SCC(=O)c2cccs2)n1	61*	·
N#Cc1ccccc1CNCc1cccs1	0	-2.1*
COc1ccc(C(O)c2nnc(-c3ccccc3)o2)cc1OC (configuration not stated)	1	·
COc1ccc(-c2csc(-n3[nH]c(C)c(C(c4ccc(Cl)cc4)C(C#N)C(N)=O)c3=O)n2)cc1 (configuration not stated)	35*	-0.008
COc1cccc2c1C(=O)c1c(O)c3c(c(O)c1C2=O)C[C@@](O)(C(C)=O)C[C@@H]3O[C@H]1C[C@H](N)[C@H](O)[C@H](C)O1	·	-8.3*
SMILES	BasE inh	KSHV LANA nucl
O=C(COC(=O)c1ccccc1O)c1ccc(Cl)cc1	0	0.19
CCCOc1ccc(Cn2cnc3ccccc32)cc1	19	0.18
CC(=O)Nc1ccc(-c2nc3cc(C)ccc3o2)cc1	0	-0.91
C=CCSc1nnc(NC(=O)Cc2coc3c(C)c(C)ccc23)s1	-1	-0.34
Cc1nc2c(C#N)ncn2c(C)c1Cc1cccc(F)c1	·	0.84
CC1=C(C(=O)Nc2ccccc2)S(=O)CCO1 (configuration not stated)	·	0.38
Cc1cc2ncn(CCC#N)c2cc1C	-2	-0.29

Assay outcomes: PubChem, ICCB-Longwood Screening Facility, Harvard Medical School
